Screens (PubChem BioAssay)
HePTP inh = inhibitors of human HePTP phosphatase, primary screen, biochemical, absorbance, leukemia target; 110,000 tested, 0.64% active; inhibition, % at 20 µM; Tyrosine-protein phosphatase non-receptor type 7 (Homo sapiens), P35236; recombinant HePTP phosphatase activity, OD absorbance; in the data active = inhibition above about 50%;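 also: plate controls were vehicle for no effect and reference inhibitor for full effect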
Target sequence (P35236 whole entry, looked up): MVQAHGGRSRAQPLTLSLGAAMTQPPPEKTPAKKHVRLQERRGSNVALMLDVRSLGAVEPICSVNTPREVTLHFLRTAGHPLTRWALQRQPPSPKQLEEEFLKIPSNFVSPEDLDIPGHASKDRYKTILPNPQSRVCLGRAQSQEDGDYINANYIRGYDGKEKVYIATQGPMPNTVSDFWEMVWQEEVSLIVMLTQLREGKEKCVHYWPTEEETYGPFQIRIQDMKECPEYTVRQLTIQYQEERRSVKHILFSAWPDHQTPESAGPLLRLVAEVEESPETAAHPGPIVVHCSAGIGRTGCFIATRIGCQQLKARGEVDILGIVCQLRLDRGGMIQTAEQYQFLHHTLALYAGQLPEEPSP
Ecoli tolC = growth inhibitors of E. coli tolC mutant, primary screen, strain BW25113 ΔtolC::kan, 384-well; OD615; AID 573, 2007; 65,000 tested, 2.2% active; growth inhibition, % at 10 µM (by protocol);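 active = growth inhibition at or above a cutoff equal to the mean over every tested compound plus 3 SD, cut at about 60% in these data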;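 also: growth measured after 20 h incubation at 37 °C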
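Test system: tolC-deleted E. coli BW25113; medium: LB with kanamycin 50 µg/mL; compound: single-point testing at 10 µM; incubation: 20 h compound exposure of bacteria at 37 °C; signal: OD at 615 nm; evaluation: growth inhibition in percent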
PostGolgi yeast = phenotypic screen on post-Golgi transport, primary screen; post-Golgi transport phenotypic cell assay; inhibition, % at 10 µM; 98,000 tested, 0.9% active; AID 739, 2007;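 also: yeast cells grown in 1536-well plates; yeast grown about 18 h at 30C before absorbance read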
PostGolgi ctrl = growth inhibition of yeast control strain, primary screen, counter-screen for post-Golgi transport modulator project; efflux-deficient yeast background strain, growth absorbance A615, 16 h; inhibition, % at 10 µM; 98,000 tested, 5% active
PLAP activator = PLAP enzyme activators, biochemical, luminescence, HTS; purified PLAP enzyme, luminescent substrate read-out; hits give high values; activation fold at 20 µM; 96,000 tested, 1.2% active; in the data active = activation fold above about 2
E coli WT exp = growth inhibitors of wild-type E. coli, primary screen, strain BW25113, expanded library, OD600. OD600 absorbance. growth inhibition, % at 100 µM. 98,000 tested, 0.15% active;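 active = growth inhibition above about 50% at one test dose, limit read from the data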;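 also: growth measured after 20 h incubation at 37 °C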
* hit, by the source's call; . = no result given. Compounds with a hit are over-represented: about 5.4% of the library has one in this group of screens. Rule as the data show it, unless noted: active = inhibition above about 30%; inactive = the rest.

SMILES	HePTP inh	Ecoli tolC	PostGolgi yeast	PostGolgi ctrl	PLAP activator	E coli WT exp
O=C(Nc1cccc2ccccc12)c1cc(I)ccc1Cl	2.9	.	.	.	.	.
Cc1cccc2cc(CN(Cc3ccc(F)cc3)C(=O)N(C)C)c3nnnn3c12	11.0	3.1	12.2	32.1*	1.6	-5.0
Cc1ccc(/C=N/NC(=O)C2=NNC(=O)C2C)o1 (stereo not given)	-4.3	.	.	.	.	.
Clc1cc(Br)ccc1OCCOCCOc1cccc2cccnc12	.	.	2.0	60.3*	1	-5.0
C=C(C)Cn1c(COc2cccc(C)c2)n[nH]c1=S	-1.0	.	.	.	.	.
O=C(NNC(=O)C1CCCO1)c1ccc(Cl)cc1 (stereo not given)	-1.8	.	-18.5	3.3	2.2*	-2.0
CC(=O)Nc1ccc(S(=O)(=O)Nc2ccc(N(C)C(C)=O)cc2)cc1	-1.8	.	.	.	.	.
CNC(=O)Nc1cccc(C(F)(F)F)c1	6.0	-7.0	10.0	14.9	.	9.0
O=C(NNC1=C(C(=O)C(F)(F)F)CCC1)c1ccccc1O	.	.	3.3	1.5	1.8	18.0
CCCCNc1cc(C)nc(NCc2ccccc2)n1	9.1	76.6*	-1.8	8.9	0.9	59.0*
COc1ccccc1OCc1ccc(C(=O)N2N=C(C(F)F)CC2(O)C(F)F)o1 (stereo not given)	.	.	-3.7	9.4	1.6	-2.0
CC(=O)CCc1oc2ccc(C)cc2c1-c1ccc(Br)cc1	1.2	.	.	.	.	.
Cc1cccc(N2C(=O)CN=C2Nc2nc(C)cc(C)n2)c1	.	.	15.1	2.8	2.6*	7.0
CCC(C(=O)OC)n1cnc2c(cnn2-c2ccc(Cl)cc2)c1=O (stereo not given)	-1.1	0.5	1.0	40.8*	1	-2.0
CCC(C)Nc1c2c(nc3c(-c4ccccc4)c(C)nn13)CCC2 (stereo not given)	.	.	-5.4	38.9*	0.9	0.0
C=C(C)C1CC=C(CN2CC(C)OC(C)C2)CC1 (stereo not given)	.	.	94.8*	17.4	1.8	1.0
O=C(O)c1ccccc1SC1CC(=O)N(c2ccc([N+](=O)[O-])cc2)C1=O (stereo not given)	-8.2	.	.	.	.	.
CCOc1ccc(-n2cnnn2)cc1S(=O)(=O)N1CCCCC1	8.9	-1.6	-4.3	9.1	1.1	-5.0
CCOc1ccc(C=NN2CCN(c3ccc(Cl)cc3)CC2)cc1	-9.7	.	.	.	.	.
Cc1cccc(/C(N)=N/OC(=O)c2cccc(I)c2)c1	8.2	.	.	.	.	.
Cc1cc(C)n(CC(O)Cn2c3ccc(Cl)cc3c3cc(Cl)ccc32)c(=O)n1 (stereo not given)	.	.	98.9*	99.1*	1.6	-11.0
CC(C)Cc1ccc(C(C)C(=O)Nc2cccc(O)c2)cc1 (stereo not given)	-3.9	.	.	.	.	.
CCc1nc(N2CCN(Cc3ccc4c(c3)OCO4)CC2)c2oc3ccccc3c2n1	.	.	11.6	15.2	1.4	-24.0
Cc1cc(/C=C2\SC(=S)NC2=O)c(C)n1C1CC1	.	.	-0.2	56.0*	1	-11.0
O=C(O)CCC(NC(=O)c1cncc(Br)c1)C(=O)O (stereo not given)	2.4	.	.	.	.	.
SMILES	HePTP inh	Ecoli tolC	PostGolgi yeast	PostGolgi ctrl	PLAP activator	E coli WT exp
CC1=C(C(=O)OCC(C)C)C(c2ccc(Br)cc2)NC(=O)N1 (stereo not given)	59.6*	.	.	.	.	.
CN(CC(=O)Nc1ccc(C#N)cc1)Cc1ccc(Cl)cc1Cl	.	.	-10.2	40.9*	1.6	-7.0
CC/C(=C/C(=O)c1ccncc1)Nc1ccc(O)cc1	2.4	.	.	.	.	.
CSc1ccc(/C=C2\C(=O)NC(=O)N(c3cc(C)cc(C)c3)C2=O)cc1	1.6	.	.	.	.	.
Cc1cc(C2N=C(N)Nc3nc4ccccc4n32)c(C)n1-c1ccccc1Cl (stereo not given)	8.6	61.3*	9.2	12.7	.	10.0
CCOC(=O)c1c(NC(=S)NC(=O)c2ccc(OC)cc2)sc(C)c1C	5.5	.	.	.	.	.
OC(c1cccc(OCc2ccccc2)c1)c1nnc(-c2ccccc2)o1 (stereo not given)	14.0	74.7*	-0.6	56.2*	1.1	-10.0
O=C(c1ccc(F)cc1)N1CCN(c2ccc(Cl)cc2[N+](=O)[O-])CC1	-1.4	.	.	.	.	.
CCCCN(CC)S(=O)(=O)c1ccc(C(=O)Nc2nnc(CSC)o2)cc1	15.8	98.5*	-6.8	9.2	1.2	12.0
Cc1ccc(CN2CCN(/N=C\c3cc(Br)ccc3O)CC2)cc1	-0.7	.	.	.	.	.
COc1ccc(CC(=O)N=Nc2c(O)n(CN3CCN(C)CC3)c3ccc(Br)cc23)cc1	-0.1	.	.	.	.	.
CCn1c2ccccc2c2cc(CN3CCN(C(=O)c4ccc([N+](=O)[O-])cc4)CC3)ccc21	5.0	.	.	.	.	.
O=C1C2=C(Nc3ccccc3SC2c2ccco2)c2ccccc21 (stereo not given)	-13.6	100.0*	12.3	71.9*	0.9	20.0
Cc1cccc(C)c1OCC(=O)N/N=C/c1ccc(O)c([N+](=O)[O-])c1	-23.4	.	.	.	.	.
Cc1cccc(C(=O)NN(C)c2nc(-c3ccccc3)nnc2C(F)(F)F)c1	.	.	5.0	-2.4	0.9	-2.0
Cc1nn(C)c(C)c1NC(=O)c1ccc([N+](=O)[O-])cc1	0.1	.	.	.	.	.
CC(C)SC1=NC(C)(C)C=C(/C=C/c2c(Cl)cccc2Cl)N1	.	.	1.1	74.1*	1.2	-7.0
COCCCNC(=O)c1ccc2c(=O)n(CC3CCCO3)c(=S)[nH]c2c1 (stereo not given)	.	.	9.2	15.7	0.9	-4.0
CC(NC(=O)C(Cc1ccccc1)N1C(=O)C2C3CCC(C3)C2C1=O)c1ccccc1 (stereo not given)	.	.	-1.3	31.7*	1.1	-6.0
Cc1cccc(C)c1NC(=S)NNc1ncc(C(F)(F)F)cc1Cl	.	.	1.1	4.4	2.1*	2.0
CC(=O)N(CCC(Cc1ccccc1)c1ccc2c(c1)OCO2)Cc1ccccc1F (stereo not given)	.	.	-9.8	36.2*	1.2	0.0
CC1=C(C(=O)OCCc2ccccc2)C(c2ccc([N+](=O)[O-])s2)NC(=O)N1C (stereo not given)	-2.9	.	.	.	.	.
CCOC(=O)c1c(NC(=O)c2ccncc2)sc(C(C)=O)c1C	105.4*	.	.	.	.	.
CCOC(=O)c1oc2ccccc2c1NC(=O)c1cccc(OC)c1OC	7.3	55.2	15.1	46.2*	1.6	-5.0
Cc1cc(=O)[nH]c(Nc2nc(C)c3cccc(C)c3n2)n1	11.4	.	.	.	.	.
C=CCSc1nc2ccccc2n1C(=O)/C=C/c1cc(OC)c(OC)c(OC)c1	.	.	2.7	38.4*	1	-9.0
CC1CCCN(c2nc3ccccc3nc2C(C#N)S(=O)(=O)c2cccs2)C1 (stereo not given)	.	.	-3.2	16.1	1.4	-2.0
